Converted amounts (≈) assume the structure as drawn.
Key:
[1] = system: HT-29; assay: Cytotoxicity against human HT-29 cells after 7 days by MTT assay; assay type: functional; settings: HT-29, 168 h, read-out: ED50 (the source's name)
Procedure, shortened: (§1)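 Seven-day MTT assay of each compound against the human solid tumour lines A-549 (lung carcinoma), MCF-7 (breast carcinoma) and HT-29 (colon adenocarcinoma), run at a cell culture core laboratory. Adriamycin served as the positive control. Values from separate runs of the cell culture assay were reported apart.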

[2] = system: A549; assay: Cytotoxicity against human A549 cells after 7 days by MTT assay; assay type: functional; settings: A549, 168 h, read-out: ED50 (the source's name); procedure, shortened: as §1
[3] = Toxicity in brine shrimp; assay type: organism-based; settings: artemia, in vivo
[4] = system: MCF7; assay: Cytotoxicity against human MCF7 cells after 7 days by MTT assay; assay type: functional; settings: MCF7, 168 h, read-out: ED50 (the source's name); procedure, shortened: as §1

SMILES | EC50 [1] [ng/mL] | EC50 [2] [ng/mL] | LC50 [3] [ng/mL] | EC50 [4] [ng/mL]
CCCCCCCCCC/C=C\CC[C@@H](O)[C@H]1CC[C@H]([C@H](O)CCCCC(O)CCCCC[C@@H](O)CC2=C[C@H](C)OC2=O)O1 (stereo not given in full) [XYLOMATENIN] | < 1 | < 1 | 770 (≈ 1.24 µM) | 631 (≈ 1.01 µM)
COc1cccc2c1C(=O)c1c(O)c3c(c(O)c1C2=O)C[C@@](O)(C(=O)CO)C[C@@H]3O[C@H]1C[C@H](N)[C@H](O)[C@H](C)O1 [DOXORUBICIN] | 2.7 (≈ 0.00497 µM) | 1.1 (≈ 0.00202 µM) | – | –
CCCCCCCCCC/C=C\CC[C@@H](O)[C@H]1CC[C@H]([C@H](O)CCCCCCC(O)CCC[C@@H](O)CC2=C[C@H](C)OC2=O)O1 (stereo not given in full) [XYLOPIEN] | 7.26 (≈ 0.0117 µM) | 3.64 (≈ 0.00584 µM) | 871 (≈ 1.4 µM) | 7.11 (≈ 0.0114 µM)

Source: ChEMBL document CHEMBL1150072, “Two new bioactive monotetrahydrofuran Annonaceous acetogenins from the bark of Xylopia aromatica” (J Nat Prod, 1994)
